# Results as given in PubChem BioAssay.
# The source made the active and inactive calls.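 The calls were made as follows, unless noted: active = inhibition above 20% together with a positive visual image hit; inconclusive = visual image hit but inhibition not above 20%; inactive = no visual image hit.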
# Key:
# [1] = inhibitors of TNFa-induced NFkB p65 translocation, primary screen, imaging, HUVEC, MLSMR starter and 10KST1 sets (AID 438); details: HUVEC TNFa-induced p65 nuclear translocation; cell count: measured here: nuclei count (cytotoxicity indicator), at 2.08 µM; inhibition: at 2 µM, stronger effect = higher value, 0% TNFa-plus-vehicle, 100% no-TNFa wells;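 also: compound added about 3h40 before a 20 min TNFalpha stimulation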;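 as to inhibition: signal is the nuclear over cytoplasmic p65 intensity ratio per well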
# [2] = inhibitors of E-selectin induction by TNFa, primary screen, imaging, HUVEC, immunofluorescence, MLSMR starter and 10KST1 sets (AID 487;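 active = visually confirmed hit in the image check and inhibition above 20%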;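 as to inhibition: signal is fraction of cell area covered by stained E-selectin grains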;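 as to nuclei count: 100% = median nuclei count of all wells on the same plate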); details: HUVEC TNFalpha-induced E-selectin immunofluorescence imaging, at 2 µM; inhibition: stronger effect = higher value; nuclei count: measured here: cell number, toxicity
# [3] = DUSP6 inhibitors restoring Erk phosphorylation by chemical complementation, primary imaging in DUSP6-transfected HeLa (AID 609;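 active = compounds giving at least 50% inhibition in the cell-based MKP-3 phosphatase rescue imaging test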;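 as to inhibition: phospho-Erk level distribution per well compared with pooled transfected vehicle control wells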); details: HeLa MKP-3 transfected, phospho-Erk imaging KS statistic, at 10 µM, cells stimulated with TPA for 15 min
# [4] = molecular target: Dual specificity protein phosphatase 6 (Homo sapiens) (UniProt Q16828); assay: as above; details: HeLa MKP-3 transfected, phospho-Erk imaging KS statistic; at 10 µM; stronger effect = higher value; cells stimulated with TPA for 15 min
# Sequence of Dual specificity protein phosphatase 6 (Homo sapiens) (Q16828 whole entry, looked up): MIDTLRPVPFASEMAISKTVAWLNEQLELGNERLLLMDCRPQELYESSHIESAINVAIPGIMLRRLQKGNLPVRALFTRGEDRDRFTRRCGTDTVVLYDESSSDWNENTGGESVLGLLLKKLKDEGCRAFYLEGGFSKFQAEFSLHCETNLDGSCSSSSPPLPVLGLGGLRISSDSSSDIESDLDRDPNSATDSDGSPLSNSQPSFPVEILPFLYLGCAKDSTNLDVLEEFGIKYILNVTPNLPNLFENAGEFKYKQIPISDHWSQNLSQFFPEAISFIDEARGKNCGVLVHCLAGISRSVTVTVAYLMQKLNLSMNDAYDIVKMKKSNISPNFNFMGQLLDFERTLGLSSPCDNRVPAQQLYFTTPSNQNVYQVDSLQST
# [5] = molecular target: Voltage-gated potassium channel subunit beta-2 (Rattus norvegicus) (UniProt P62483); assay: KvBeta enzyme negative modulators, primary screen, biochemical, NADPH fluorescence (AID 622;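 active = fluorescence slope higher than the sample average by over 3 SD, cut at about -0.22 in these data, passing the limit was not always enough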;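 also: slope of raw intensity against log time taken from 70 to 1610 s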); details: recombinant KvBeta, 4-cyanobenzaldehyde reduction, at 10 µM, stronger effect = higher value
# Sequence of Voltage-gated potassium channel subunit beta-2 (Rattus norvegicus) (P62483 whole entry, looked up): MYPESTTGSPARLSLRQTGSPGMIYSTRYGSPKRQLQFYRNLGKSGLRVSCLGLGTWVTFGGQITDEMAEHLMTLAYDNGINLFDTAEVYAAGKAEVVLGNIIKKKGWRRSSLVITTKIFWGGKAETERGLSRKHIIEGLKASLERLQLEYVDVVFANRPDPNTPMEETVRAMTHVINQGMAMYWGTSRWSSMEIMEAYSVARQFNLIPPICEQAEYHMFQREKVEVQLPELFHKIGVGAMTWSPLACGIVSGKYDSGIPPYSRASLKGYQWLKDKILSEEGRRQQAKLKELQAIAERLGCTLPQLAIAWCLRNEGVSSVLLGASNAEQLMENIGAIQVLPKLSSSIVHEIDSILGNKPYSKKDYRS
# [6] = molecular target: Voltage-gated potassium channel subunit beta-2 (Rattus norvegicus) (UniProt P62483); assay: KvBeta positive modulators, primary screen, biochemical, NADPH fluorescence (AID 623;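 active = NADPH fluorescence slope more negative than the mean of all samples by about 3 SD, 99.7% confidence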;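 also: fluorescence intensity change per second fitted from 20 to 320 s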); details: Recombinant KvBeta, NADPH fluorescence decrease slope, 10 min; at 10 µM; stronger effect = lower value
# [7] = molecular target: Muscarinic acetylcholine receptor M4 (Homo sapiens) (UniProt P08173); assay: compounds altering M4/GIRK thallium flux, either direction, primary screen, M4 allosteric agonist project, cell-based, HEK293 M4/GIRK, BTC-AM (AID 625;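 active = fluorescence slope after compound addition differing from the mean of all tested samples at 99.7% confidence, mostly higher but some lower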;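 also: thallium influx through GIRK channels coupled to M4 in HEK293 cells with BTC-AM dye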); details: at 10 µM, actives lie on both sides
# Sequence of Muscarinic acetylcholine receptor M4 (Homo sapiens) (P08173 whole entry, looked up): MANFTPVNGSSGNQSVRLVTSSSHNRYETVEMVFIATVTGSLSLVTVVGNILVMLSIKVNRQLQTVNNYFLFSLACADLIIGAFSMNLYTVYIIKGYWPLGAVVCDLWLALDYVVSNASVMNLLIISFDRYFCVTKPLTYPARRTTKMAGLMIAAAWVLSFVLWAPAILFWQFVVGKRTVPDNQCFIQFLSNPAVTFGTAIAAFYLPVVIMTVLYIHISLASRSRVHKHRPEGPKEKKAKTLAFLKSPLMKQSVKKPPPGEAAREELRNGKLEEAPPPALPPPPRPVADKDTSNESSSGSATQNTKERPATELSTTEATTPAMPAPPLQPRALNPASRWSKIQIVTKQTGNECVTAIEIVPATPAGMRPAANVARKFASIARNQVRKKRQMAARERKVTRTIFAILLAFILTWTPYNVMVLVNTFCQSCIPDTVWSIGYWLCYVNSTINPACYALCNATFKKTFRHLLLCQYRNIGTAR
# Summary of the method: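 Material: M4/GIRK1/GIRK2 stable HEK293 cell line. Medium: pH 7.3 thallium assay buffer. Dosing: single compound concentration, 10 µM final. Schedule: 1 h dye loading, 2 min kinetic read. Measured by: kinetic fluorescence with BTC-AM dye. Read-out: post-addition slope, 15–24 s, of baseline-normalized fluorescence. Benchmarks: carbachol and DMSO controls.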
# [8] = inhibitors of larval lipid processing in zebrafish, primary screen, whole organism, PED6 fluorescence, gall bladder and intestine (AID 686;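 active = a full or partial loss of lipid-probe fluorescence in the fish gall bladder, intestine or both, judged by eye; inactive = no fluorescence loss, or compound toxic to the fish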;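 also: larvae 5 to 7 days old with five fish per well; signal comes from phospholipase A2 cleavage of quenched PED6 carried via bile; overnight exposure to compound and PED6 before scoring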); details: Zebrafish larvae PED6 lipid processing, fluorescence scoring; screened at 20 µM (by protocol)
# Summary of the method: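 System: live zebrafish larvae aged 5-7 days, whole organism; measure: graded gall bladder and intestinal fluorescence inhibition per well; incubation: overnight exposure; reagent: ingested quenched lipid PED6 at 100 nM; signal: By-eye fluorescence microscopy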
# [9] = inhibitors of Chlamydomonas gravitaxis, primary screen, whole organism, Chlamydomonas reinhardtii, WT vs cilia-less mutant, absorbance, 96-well (AID 463189;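 active = inhibition at or above 50% relative to wild type and mutant plate controls; inactive = inhibition below 50%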;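 also: 0% = wild type cc124 cells in DMSO and 100% = ciliumless bld1 mutant cells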); details: OD600 absorbance, 2 days, at 10 µM, stronger effect = higher value
# [10] = measured here: cell density z-score
# [11] = measured here: nuclear c-Myc green intensity z-score
# [12] = measured here: nuclear pErk red intensity z-score, stronger effect = higher value
SMILES,cell count [1],inhibition [1],inhibition [2],nuclei count [2],"z-score [3, 10]","z-score [3, 11]","z-score [3, 12]",inhibition [4],fluorescence slope [5],NADPH fluorescence slope [6],fluorescence slope [7],outcome [8],inhibition [9]
Cc1cc(C)n(S(=O)(=O)/C=C/c2ccccc2)n1,395,-10.4% (inactive),-329% (inactive),150%,8.45e-06,-0.53,0.596,-10.6% (inactive),-0.475 (inactive),-0.000103 (inactive),0.00397 (inactive),inactive,25.5% (inactive)
CCSc1nnc(NC(NC(=O)c2ccco2)(C(F)(F)F)C(F)(F)F)s1,608,-7.3% (inactive),-13.8% (inactive),91.9%,-1.05,-0.75,-0.312,-7.67% (inactive),-0.483 (inactive),-3.9e-05 (inactive),0.00455 (inactive),inactive,-9.53% (inactive)
C=CCn1c(N)c(C(=O)Nc2ccccc2)c2nc3ccccc3nc21,628,9.1% (inactive),-27.4% (inactive),121%,1.06,-1.1,-0.334,9.07% (inactive),-0.398 (inactive),-1.8e-05 (inactive),0.00512 (inactive),active; no signal in intestine only,59.2% (active)
CC(C)c1nc2n[nH]c(N)c2c2c1CCCC2,576,2.1% (inactive),-38.2% (inactive),148%,-0.386,1.02,-1.27,7.21% (inactive),-0.465 (inactive),-8.5e-05 (inactive),0.00509 (inactive),inactive,-2.96% (inactive)
O=C(C1CCCCC1)N1CCCn2c1nc1ccccc12,466,-4.2% (inactive),40.4% (inactive),93.7%,0.0435,0.0435,-0.166,-0.233% (inactive),-0.481 (inactive),-3.7e-05 (inactive),0.00633 (inactive),inactive,-20.3% (inactive)
Cn1c(=O)[nH]c(=O)c2c1nc(Br)n2CCSc1ncccn1,643,-7.6% (inactive),-107% (inactive),179%,0.65,-0.91,-0.622,-2.59% (inactive),-0.446 (inactive),-4.5e-05 (inactive),0.00519 (inactive),inactive,13.2% (inactive)
O=C(CC(c1ccc(F)cc1)c1ccco1)N1CCCC1 (stereo unspecified),494,-4% (inactive),-36.9% (inactive),182%,-0.749,0.895,-0.708,9.91% (inactive),-0.404 (inactive),-1.7e-05 (inactive),0.00541 (inactive),inactive,-1.73% (inactive)
COc1ccc2c(c1)c(C(=O)CN1CCOCC1)c(C)n2C,628,0.5% (inactive),57.3% (inactive),85.8%,-0.409,-0.95,1.79,17.8% (inactive),-0.48 (inactive),-5.6e-05 (inactive),0.00679 (inactive),active; weak signal in gallbladder and intestine,27.4% (inactive)
Cn1c(=O)[nH]c(=O)c2c1nc(Br)n2CCSc1nnnn1-c1ccccc1,639,0.9% (inactive),-40.4% (inactive),177%,-0.541,-0.392,1.24,3.42% (inactive),-0.384 (inactive),-4e-05 (inactive),0.00586 (inactive),inactive,27.6% (inactive)
CCOc1ccc2nc(NC(NC(C)=O)(C(=O)OC)C(F)(F)F)sc2c1 (stereo unspecified),550,1.9% (inactive),-54.7% (inactive),119%,-0.584,0.796,1.15,-4.59% (inactive),-0.459 (inactive),-0.000128 (inactive),0.00553 (inactive),inactive,7.67% (inactive)
COCc1n[nH]c(=S)n1-c1cccc2ccccc12,533,-1.3% (inactive),-25.8% (inactive),173%,0.455,0.388,0.964,5.95% (inactive),-0.415 (inactive),-4.6e-05 (inactive),0.00527 (inactive),inactive,4.29% (inactive)
N#Cc1cc(Oc2cccc3cccnc23)c(-n2nnc3ccccc32)cc1C#N,527,-0.1% (inactive),-156% (inactive),145%,2.59,-0.877,-1.07,6.04% (inactive),-0.438 (inactive),-2.5e-05 (inactive),0.0061 (inactive),inactive,25.9% (inactive)
CCC(=NC(CC)CO)C1=C(O)CC(C)(C)CC1=O (stereo unspecified),686,-11.6% (inactive),-103% (inactive),171%,0.537,-0.145,1.26,-13.3% (inactive),-0.519 (inactive),-8.5e-05 (inactive),0.00583 (inactive),inactive,-0.04% (inactive)
O=C(Nc1nnc(SCc2ccccc2F)s1)c1ccco1,600,-10.3% (inactive),-62.9% (inactive),109%,-0.259,-0.419,-0.101,5.35% (inactive),-0.502 (inactive),-5.2e-05 (inactive),0.00604 (inactive),inactive,39.5% (inactive)
CC(C)CSc1nc(N2CCOCC2)c2c(c1C#N)CC(C)(C)SC2,574,-6% (inactive),-69.8% (inactive),145%,-0.439,-0.915,-0.541,-5.81% (inactive),-0.424 (inactive),-8.1e-05 (inactive),0.00667 (inactive),inactive,25.7% (inactive)
COc1cc(C2C(C(C)=O)=C(O)C(=O)N2c2ccc(Br)cn2)ccc1O (stereo unspecified),406,-8.5% (inactive),-148% (inactive),180%,-0.216,-0.848,0.128,-2.59% (inactive),-0.446 (inactive),-0.000114 (inactive),0.00394 (inactive),inactive,23.7% (inactive)
CC(O)CNc1nc2c(c(=O)n(C)c(=O)n2C)n1Cc1cccc(C(F)(F)F)c1 (stereo unspecified),679,-9.1% (inactive),-182% (inactive),176%,0.999,-1.51,-1.36,11.9% (inactive),-0.511 (inactive),-5e-05 (inactive),0.00932 (inactive),inactive,4.09% (inactive)
CCOC(=O)c1[nH]c2ccc(F)cc2c1NC(=O)CCN1CCSCC1,617,-1.1% (inactive),-124% (inactive),130%,-0.422,0.0168,1.05,1.42% (inactive),-0.455 (inactive),-0.000125 (inactive),0.00431 (inactive),inactive,-7.59% (inactive)
CCOC(=O)C(C)Sc1nc(-c2cccs2)ccc1C#N (stereo unspecified),657,0.6% (inactive),29.6% (inactive),189%,-1.44,0.836,0.563,-7.86% (inactive),-0.427 (inactive),-5.7e-05 (inactive),0.00531 (inactive),inactive,4.31% (inactive)
OC1(C2(O)CC(c3ccccc3)ON2)CCCCC1 (stereo unspecified),713,6.2% (inactive),-8.5% (inactive),141%,0.0893,0.138,-1.51,-5.81% (inactive),-0.444 (inactive),-3.6e-05 (inactive),0.00531 (inactive),inactive,0.004% (inactive)
CCOC(=O)C(C)c1nc2ccccc2[nH]c1=O (stereo unspecified),579,-6.6% (inactive),-30.5% (inactive),164%,-0.098,0.564,0.462,1.9e-07% (inactive),-0.397 (inactive),-6.3e-05 (inactive),0.00575 (inactive),inactive,12.9% (inactive)
COc1ccc(CCNc2oc(COc3ccccc3)nc2C#N)cc1,481,-2.4% (inactive),-411% (inactive),140%,0.781,0.424,0.61,-3.95% (inactive),-0.409 (inactive),-5.2e-05 (inactive),0.00409 (inactive),inactive,-2.43% (inactive)
COC(=O)CSc1nc2c(c(=O)n(C)c(=O)n2C)n1CCC(C)C,599,-7% (inactive),-120% (inactive),130%,-2.77,3.03,-2.44,3.42% (inactive),-0.394 (inactive),6.8e-06 (inactive),0.00549 (inactive),inactive,-12.3% (inactive)
CC1(C)Cc2[nH]c(=O)c(C#N)cc2CS1,595,-11.1% (inactive),-93.7% (inactive),149%,0.698,-0.413,1.37,-0.233% (inactive),-0.435 (inactive),-0.000124 (inactive),0.00467 (inactive),inactive,3.23% (inactive)
COc1ccccc1C1/C(=C(\O)c2ccc3c(c2)OCCO3)C(=O)C(=O)N1CCCN(C)C (stereo unspecified),402,2.9% (inactive),-18% (inactive),134%,1.75,-0.784,1.05,-4.78% (inactive),-0.456 (inactive),-7.9e-05 (inactive),0.00501 (inactive),inactive,12.8% (inactive)
C=CCN(CC=C)c1nc2ccccc2nc1C(C#N)C(=O)OC(C)C (stereo unspecified),639,-6.1% (inactive),-48.1% (inactive),173%,-0.0253,-0.36,0.934,-13.3% (inactive),-0.467 (inactive),-4.8e-05 (inactive),0.00206 (inactive),inactive,7.18% (inactive)
O=C(Oc1cccnc1)c1ccco1,545,-0.5% (inactive),2.1% (inactive),99%,-1.51,1.45,1.18,-3.95% (inactive),-0.449 (inactive),-4.3e-05 (inactive),0.00414 (inactive),inactive,-17% (inactive)
